Experimental data published in paper PMC2864424 (Current Chemical Genomics, 2010).
Like-named read-outs stand apart in the source and are kept apart here.

Tests used:
OATP1B1 [1] = conditions: read-out: Ki, inhibition of OATP1B1-mediated pitavastatin uptake; cited from earlier work
[2] = test system: OATP1B1 and OATP1B3 (not distinguished); format: cell-based, human; conditions: human, CHO cells stably expressing OATP1B1 or OATP1B3, pH 7.4, probe FMTX, 5 µM
OATP1B1 [3] = target: T1, OATP1B1 (Homo sapiens, UniProt Q9Y6L6); format: cell-based; conditions: for preferential / selective inhibition of OATP1B1-mediated FMTX transport: compared with OATP1B3
T1 sequence (Q9Y6L6 1-691): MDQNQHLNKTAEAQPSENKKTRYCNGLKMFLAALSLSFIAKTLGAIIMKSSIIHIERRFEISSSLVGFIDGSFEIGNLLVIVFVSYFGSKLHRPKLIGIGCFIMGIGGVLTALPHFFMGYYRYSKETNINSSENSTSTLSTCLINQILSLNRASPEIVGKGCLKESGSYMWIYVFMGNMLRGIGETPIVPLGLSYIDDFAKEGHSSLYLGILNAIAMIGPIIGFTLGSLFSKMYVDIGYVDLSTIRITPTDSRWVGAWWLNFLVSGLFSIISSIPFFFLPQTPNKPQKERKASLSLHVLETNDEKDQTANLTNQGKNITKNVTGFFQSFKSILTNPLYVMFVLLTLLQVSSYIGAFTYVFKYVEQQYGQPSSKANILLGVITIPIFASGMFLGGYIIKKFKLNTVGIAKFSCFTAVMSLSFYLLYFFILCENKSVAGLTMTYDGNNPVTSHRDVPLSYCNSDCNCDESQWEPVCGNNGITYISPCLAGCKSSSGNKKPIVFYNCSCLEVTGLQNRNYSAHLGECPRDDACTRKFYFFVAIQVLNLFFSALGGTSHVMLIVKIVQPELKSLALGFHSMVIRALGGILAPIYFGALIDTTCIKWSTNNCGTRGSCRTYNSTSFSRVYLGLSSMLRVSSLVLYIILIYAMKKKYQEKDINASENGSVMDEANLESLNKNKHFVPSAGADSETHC

OATP1B1 [4] = target: T1, OATP1B1; format: cell-based; conditions: 24-well plates
OATP1B3 [5] = target: T2, OATP1B3 (Homo sapiens, UniProt Q9NPD5); format: cell-based
T2 sequence (Q9NPD5 1-702): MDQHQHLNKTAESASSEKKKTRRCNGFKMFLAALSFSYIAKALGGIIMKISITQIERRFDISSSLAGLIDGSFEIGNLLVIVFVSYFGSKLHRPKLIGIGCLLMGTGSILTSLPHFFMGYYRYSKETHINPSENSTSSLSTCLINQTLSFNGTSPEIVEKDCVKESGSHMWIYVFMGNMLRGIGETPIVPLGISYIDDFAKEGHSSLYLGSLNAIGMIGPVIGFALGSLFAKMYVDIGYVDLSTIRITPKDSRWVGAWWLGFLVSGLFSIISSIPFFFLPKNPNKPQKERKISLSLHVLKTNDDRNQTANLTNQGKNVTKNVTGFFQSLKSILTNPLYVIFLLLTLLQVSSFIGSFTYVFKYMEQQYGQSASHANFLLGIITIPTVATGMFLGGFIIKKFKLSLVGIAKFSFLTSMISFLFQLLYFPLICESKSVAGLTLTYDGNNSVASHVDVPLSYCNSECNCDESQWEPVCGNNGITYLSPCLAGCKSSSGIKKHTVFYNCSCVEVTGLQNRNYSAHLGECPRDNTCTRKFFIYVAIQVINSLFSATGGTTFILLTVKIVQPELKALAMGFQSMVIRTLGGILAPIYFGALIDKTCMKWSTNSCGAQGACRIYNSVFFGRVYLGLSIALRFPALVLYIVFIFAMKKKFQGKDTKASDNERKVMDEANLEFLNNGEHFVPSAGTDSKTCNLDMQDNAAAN
Summary of the method: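 Stably transfected CHO cells were grown at 37 °C, 5% CO2 in DMEM with 10% FBS, L-proline and 500 μg/ml G-418, passaged twice weekly and used up to passage 55. Cells were washed with 37 °C uptake buffer (pH 7.4) and incubated with fluorescent compound at 37 °C. Cells were then washed four times with ice-cold buffer and lysed in 1% Triton X-100. Fluorescence was read at 485/528 nm, with Vmax expressed per mg protein per min.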

OATP1B3 [6] = target: T2, OATP1B3; format: cell-based; conditions: for preferential inhibition of OATP1B3-mediated FMTX transport: compared with OATP1B1
OATP2B1 = conditions: cited from earlier work
OATP1B1 [7] = conditions: read-out: Ki, inhibition of fexofenadine transport, OATP1B1; cited from earlier work
OATP1B3 [8] = conditions: read-out: Ki, inhibition of BSP transport, OATP1B3; cited from earlier work
OATP1B1 [9] = conditions: read-out: IC50, inhibition of Ro 48-5033 uptake, OATP1B1; ref Treiber et al. 5; cited from earlier work
OATP1B3 [10] = conditions: read-out: Ki, inhibition of fexofenadine transport, OATP1B3; cited from earlier work
OATP1B1 [11] = conditions: read-out: Ki, inhibition of BSP transport, OATP1B1; cited from earlier work
OATP1B3 [12] = conditions: read-out: IC50, inhibition of bosentan transport, OATP1B3; ref Treiber et al. 5; cited from earlier work
OATP1B3 [13] = conditions: read-out: IC50, inhibition of Ro 48-5033 uptake, OATP1B3; ref Treiber et al. 5; cited from earlier work
OATP1B1 and OATP1B3 = format: cell-based, human; conditions: primary screen of FMTX uptake by OATP1B1 or OATP1B3
OATP1B1 [14] = conditions: read-out: IC50, inhibition of bosentan transport, OATP1B1; ref Treiber et al. 5; cited from earlier work
wild-type CHO cells = test: FMTX uptake into wild-type CHO cells, 96-well plates; format: cell-based, Chinese Hamster; conditions: 5 μM FMTX, 30 min, room temperature
Summary of the method: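 Cells were washed three times with room-temperature buffer and given 5 µM FMTX for 30 min at room temperature. They were then washed four times and lysed in 1% Triton X-100 in PBS. Fluorescence was read at ex 485/em 528 nm.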

[15] = substrate: O=C1OC2(c3ccc(O)cc3Oc3cc(O)ccc32)c2ccccc21; format: cell-based, human; conditions: other: 37 °C, 2 min, 24-well plates, net uptake
[16] = 5 μM FMTX, 30 min, room temperature, 96-well plates
[17] = 5 μM FMTX, 30 min, room temperature, 96-well plates, no inhibitor

## CN(Cc1cnc2nc(N)nc(N)c2n1)c1ccc(C(=O)N[C@@H](CCC(=O)O)C(=O)O)cc1 [methotrexate]
OATP1B1 [1]
  Ki: > 300 µM
[2]
  inhibition at 30 min, 100 µM: 30%

## Bromocryptine
OATP1B1 [3]
  preferential / selective inhibition of OATP1B1-mediated FMTX transport: preferentially inhibited OATP1B1

## O=C(COc1ccc(Cl)cc1)N1CCN(Cc2ccc3c(c2)OCO3)CC1 [Fipexide]
OATP1B1 [3]
  preferential / selective inhibition of OATP1B1-mediated FMTX transport: preferentially inhibited OATP1B1

## O=C1OC2(c3ccc(O)cc3Oc3cc(O)ccc32)c2ccccc21 [fluorescein]
OATP1B1 [4]; 1 µM, 30 min
  transported by OATP1B1: transported
OATP1B3 [5]; human, CHO cells stably expressing OATP1B3, pH 7.4
  Km at 2 min: 82 ± 10 µM

## CCOC(=O)c1cncn1[C@H](C)c1ccccc1 [Etomidate]
[2]
  IC50 at 30 min: > 100 µM

## CC(C)C[C@H]1C(=O)N2CCC[C@H]2[C@]2(O)O[C@](NC(=O)[C@@H]3C=C4c5cccc6[nH]cc(c56)C[C@H]4N(C)C3)(C(C)C)C(=O)N12 [Ergocryptine]
OATP1B1 [3]
  preferential / selective inhibition of OATP1B1-mediated FMTX transport: preferentially inhibited OATP1B1

## CC(=O)[C@H]1CC[C@H]2[C@@H]3CCC4=CC(=O)CC[C@]4(C)[C@H]3CC[C@]12C [progesterone]
OATP1B3 [6]
  EC50: 0.2 µM
OATP1B3 [6]; [16]
  effect on OATP1B3-mediated FMTX uptake: stimulated
OATP1B1 [3]
  IC50: 5.4 ± 1.9 µM
OATP1B1 [3]; [16]
  effect on OATP1B1-mediated FMTX uptake: inhibited
OATP2B1
  effect on OATP2B1-mediated estrone-3-sulfate uptake: stimulate

## CO[C@H]1/C=C/O[C@@]2(C)Oc3c(C)c(O)c4c(O)c(c(/C=N/N5CCN(C)CC5)c(O)c4c3C2=O)NC(=O)/C(C)=C\C=C\[C@H](C)[C@H](O)[C@@H](C)[C@@H](O)[C@@H](C)[C@H](OC(C)=O)[C@@H]1C [Rifampicin]
OATP1B1 [7]
  Ki: 0.5 µM
OATP1B3 [8]
  Ki: 5 µM
OATP1B1 [9]
  IC50: ~50 µM
OATP1B3 [10]
  Ki: 1.5 µM
OATP1B1 [11]
  Ki: 17 µM
OATP1B3 [12]
  IC50: 1.6 µM
OATP1B3 [13]
  IC50: 0.8 µM
[2]
  IC50 at 30 min: 1.3 to 1.5 µM
OATP1B1 and OATP1B3
  Prestwick library screening result: strongest inhibitors
OATP1B1 [14]
  IC50: 3.2 µM

## CCN1C[C@]2(COC)[C@H](O)C[C@H](OC)[C@@]34[C@@H]5C[C@@]6(O)[C@H](OC(=O)c7ccccc7)[C@@H]5[C@@](OC(C)=O)([C@@H]([C@H](OC)[C@H]23)[C@@H]14)[C@@H](O)[C@@H]6OC [Aconitine]
[2]
  IC50 at 30 min: > 100 µM

## O=c1[nH]c(=O)n([C@H]2C[C@H](O)[C@@H](CO)O2)cc1C(F)(F)F [Trifluridine]
[2]
  IC50 at 30 min: > 100 µM

## Alexa Fluor® 488 methotrexate [AMTX]
OATP1B3 [5]; 1 µM, 30 min, 24-well plates
  substrate of OATP1B3: not transported

## fluorescein-methotrexate [FMTX]
OATP1B3 [6]; [16]
  typical uptake, OATP1B3-expressing cells: 33,880 ± 3,645 fluorescent units
OATP1B3 [6]; [17]
  signal-to-basal ratio of uptake, OATP1B3: 7.7
OATP1B1 [3]; [16]
  typical uptake, OATP1B1-expressing cells: 15,060 ± 1,540 fluorescent units
OATP1B1 [3]; [17]
  signal-to-basal ratio of uptake, OATP1B1: 3.4
wild-type CHO cells
  typical uptake, wild-type CHO cells: 4,400 ± 80 fluorescent units
OATP1B1 [4]; 1 µM, 30 min
  transported by OATP1B1: transported
OATP1B1 [4]; 1 µM, 30 min, versus wild-type CHO
  uptake signal, OATP1B1: about 3 fold
OATP1B1 [4]; 37 °C, 2 min
  Vmax, OATP1B1: 961 ± 198 fluorescent units/mg protein * min
OATP1B1 [4]; read-out: apparent Km, OATP1B1, 37 °C, 2 min, net uptake
  Km: 3.8 ± 0.7 µM
OATP1B3 [5]; 1 µM, 30 min, 24-well plates, versus wild-type CHO
  uptake signal, OATP1B3: about 4.5 fold
OATP1B3 [5]; 37 °C, 2 min, 24-well plates
  Vmax, OATP1B3: 4772 ± 709 fluorescent units/mg protein * min
OATP1B3 [5]; Vmax/Km compared
  fold higher transport efficiency of OATP1B3 than OATP1B1: 2–3 fold
OATP1B3 [5]; read-out: apparent Km, OATP1B3, 37 °C, 2 min, 24-well plates, net uptake
  Km: 7.9 ± 2 µM

## O=C(O)c1cccnc1Nc1cccc(C(F)(F)F)c1 [Niflumic acid]
OATP1B1 [3]
  preferential / selective inhibition of OATP1B1-mediated FMTX transport: preferentially inhibited OATP1B1

## CCOC(=O)Nc1ccc2c(c1)N(C(=O)CCN1CCOCC1)c1ccccc1S2 [Moricizine]
OATP1B3 [6]
  preferential inhibition of OATP1B3-mediated FMTX transport: preferentially inhibited OATP1B3

## C[C@H]1C[C@H]2[C@@H]3CCC4=CC(=O)C=C[C@]4(C)[C@@]3(Cl)[C@@H](O)C[C@]2(C)[C@@]1(O)C(=O)CO [Beclomethasone]
OATP1B3 [6]; FMTX uptake IC50 values
  selectivity for OATP1B3 over OATP1B1: about 5 fold
OATP1B3 [6]
  preferential inhibition of OATP1B3-mediated FMTX transport: preferential inhibitors
OATP1B3 [6]; listed as beclamethasone
  preferential inhibition of OATP1B3-mediated FMTX transport: preferentially inhibited OATP1B3

## CC(C)(C)NC(=O)[C@@H]1C[C@@H]2CCCC[C@@H]2CN1C[C@@H](O)[C@H](Cc1ccccc1)NC(=O)[C@H](CC(N)=O)NC(=O)c1ccc2ccccc2n1 [saquinavir]
OATP1B1 and OATP1B3
  Prestwick library screening result: strongest inhibitors

## Cc1ncc([N+](=O)[O-])n1CCO [Metronidazole]
[2]
  IC50 at 30 min: > 100 µM

## CCOc1cc(CC(=O)N[C@@H](CC(C)C)c2ccccc2N2CCCCC2)ccc1C(=O)O [Repaglinide]
OATP1B1 [3]
  preferential / selective inhibition of OATP1B1-mediated FMTX transport: preferentially inhibited OATP1B1

B1: OATP1B1 (Homo sapiens) (protein)
chain: MDQNQHLNKTAEAQPSENKKTRYCNGLKMFLAALSLSFIAKTLGAIIMKSSIIHIERRFEISSSLVGFIDGSFEIGNLLVIVFVSYFGSKLHRPKLIGIGCFIMGIGGVLTALPHFFMGYYRYSKETNINSSENSTSTLSTCLINQILSLNRASPEIVGKGCLKESGSYMWIYVFMGNMLRGIGETPIVPLGLSYIDDFAKEGHSSLYLGILNAIAMIGPIIGFTLGSLFSKMYVDIGYVDLSTIRITPTDSRWVGAWWLNFLVSGLFSIISSIPFFFLPQTPNKPQKERKASLSLHVLETNDEKDQTANLTNQGKNITKNVTGFFQSFKSILTNPLYVMFVLLTLLQVSSYIGAFTYVFKYVEQQYGQPSSKANILLGVITIPIFASGMFLGGYIIKKFKLNTVGIAKFSCFTAVMSLSFYLLYFFILCENKSVAGLTMTYDGNNPVTSHRDVPLSYCNSDCNCDESQWEPVCGNNGITYISPCLAGCKSSSGNKKPIVFYNCSCLEVTGLQNRNYSAHLGECPRDDACTRKFYFFVAIQVLNLFFSALGGTSHVMLIVKIVQPELKSLALGFHSMVIRALGGILAPIYFGALIDTTCIKWSTNNCGTRGSCRTYNSTSFSRVYLGLSSMLRVSSLVLYIILIYAMKKKYQEKDINASENGSVMDEANLESLNKNKHFVPSAGADSETHC
[15]
  Km: 38 ± 5 µM
